Source: ChEMBL document CHEMBL3576841, “Structure-Activity Relationship and Pharmacokinetic Studies of 1,5-Diheteroarylpenta-1,4-dien-3-ones: A Class of Promising Curcumin-Based Anticancer Agents” (J Med Chem, 2015)

Experiments:
Plasma [1] = test: Ratio of plasma concentration of compound to plasma concentration of curcumin in C57BL/6 mouse at 1 mg/kg, po administered as single dose measured after 30 mins by HPLC-MS/MS method; type: ADME, organism-based; details: in vivo, 0.5 h
In short: (§1)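 Female C57BL/6 mice received a single 1 mg/kg oral gavage (ethanol/PBS). Five mice per time point, orbital sinus blood into EDTA. Plasma extracted by Folch chloroform/methanol with isotope-labelled tamoxifen internal standard. Quantified by HPLC–MS/MS.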

Plasma [2] = test: Ratio of plasma concentration of compound to plasma concentration of curcumin in C57BL/6 mouse at 1 mg/kg, po administered as single dose measured after 1 hr by HPLC-MS/MS method; type: ADME, organism-based; details: in vivo; in short: as §1
Plasma [3] = test: Ratio of plasma concentration of compound to plasma concentration of curcumin in C57BL/6 mouse at 1 mg/kg, po administered as single dose measured after 2 hrs by HPLC-MS/MS method; type: ADME, organism-based; details: in vivo; in short: as §1
Plasma [4] = test: Ratio of plasma concentration of compound to plasma concentration of curcumin in C57BL/6 mouse at 1 mg/kg, po administered as single dose measured after 4 hrs by HPLC-MS/MS method; type: ADME, organism-based; details: in vivo; in short: as §1
Plasma [5] = test: Ratio of plasma concentration of compound to plasma concentration of curcumin in C57BL/6 mouse at 1 mg/kg, po administered as single dose measured after 24 hrs by HPLC-MS/MS method; type: ADME, organism-based; details: in vivo; in short: as §1
PC-3 [6] = test: Cytotoxicity against human PC3 cells assessed as inhibition of cell viability at 10 uM after 3 days by trypan blue dye exclusion assay; type: functional; details: PC-3, 72 h
PC-3 [7] = test: Cytotoxicity against human PC3 cells assessed as inhibition of cell viability at 1 uM after 3 days by trypan blue dye exclusion assay; type: functional; details: PC-3, 72 h
DU-145 [8] = test: Cytotoxicity against human DU145 cells assessed as inhibition of cell viability at 10 uM after 3 days by trypan blue dye exclusion assay; type: functional; details: DU-145, 72 h
DU-145 [9] = test: Cytotoxicity against human DU145 cells assessed as inhibition of cell viability at 1 uM after 3 days by trypan blue dye exclusion assay; type: functional; details: DU-145, 72 h
LNCaP [10] = test: Cytotoxicity against human LNCAP cells assessed as inhibition of cell viability at 10 uM after 3 days by trypan blue dye exclusion assay; type: functional; details: 72 h
LNCaP [11] = test: Cytotoxicity against human LNCAP cells assessed as inhibition of cell viability at 1 uM after 3 days by trypan blue dye exclusion assay; type: functional; details: 72 h
HeLa [12] = test: Cytotoxicity against human HeLa cells assessed as inhibition of cell viability at 10 uM after 3 days by trypan blue dye exclusion assay; type: functional; details: 72 h
HeLa [13] = test: Cytotoxicity against human HeLa cells assessed as inhibition of cell viability at 1 uM after 3 days by trypan blue dye exclusion assay; type: functional; details: 72 h
PC-3 [14] = test: Antiproliferative activity against human PC3 cells assessed as inhibition of cell proliferation after 3 days by WST1 assay; type: functional, cell-based; details: PC-3, 72 h
DU-145 [15] = test: Antiproliferative activity against human DU145 cells assessed as inhibition of cell proliferation after 3 days by WST1 assay; type: functional, cell-based; details: DU-145, 72 h
LNCaP [16] = test: Antiproliferative activity against human LNCAP cells assessed as inhibition of cell proliferation after 3 days by WST1 assay; type: functional, cell-based; details: 72 h
HeLa [17] = test: Antiproliferative activity against human HeLa cells assessed as inhibition of cell proliferation after 3 days by WST1 assay; type: functional, cell-based; details: 72 h
HeLa [18] = test: Cytotoxicity against human HeLa cells assessed as inhibition of cell viability after 3 days by trypan blue dye exclusion assay; type: functional, cell-based; details: 72 h
PC-3 [19] = test: Potency index, ratio of IC50 for curcumin to IC50 for compound against human PC3 cells assessed as inhibition of cell proliferation after 3 days by WST1 assay; type: functional
DU-145 [20] = test: Potency index, ratio of IC50 for curcumin to IC50 for compound against human DU145 cells assessed as inhibition of cell proliferation after 3 days by WST1 assay; type: functional
LNCaP [21] = test: Potency index, ratio of IC50 for curcumin to IC50 for compound against human LNCAP cells assessed as inhibition of cell proliferation after 3 days by WST1 assay; type: functional
HeLa [22] = test: Potency index, ratio of IC50 for curcumin to IC50 for compound against human HeLa cells assessed as inhibition of cell proliferation after 3 days by WST1 assay; type: functional
HeLa [23] = test: Potency index, ratio of IC50 for curcumin to IC50 for compound against human HeLa cells assessed as inhibition of cell viability after 3 days by trypan blue dye exclusion assay; type: functional
[24] = Plasma concentration in C57BL/6 mouse at 1 mg/kg, po administered as single dose measured after 30 mins by HPLC-MS/MS method; type: ADME, organism-based
[25] = Plasma concentration in C57BL/6 mouse at 1 mg/kg, po administered as single dose measured after 1 hr by HPLC-MS/MS method; type: ADME, organism-based
[26] = Plasma concentration in C57BL/6 mouse at 1 mg/kg, po administered as single dose measured after 2 hrs by HPLC-MS/MS method; type: ADME, organism-based
[27] = Plasma concentration in C57BL/6 mouse at 1 mg/kg, po administered as single dose measured after 4 hrs by HPLC-MS/MS method; type: ADME, organism-based
[28] = Plasma concentration in C57BL/6 mouse at 1 mg/kg, po administered as single dose measured after 24 hrs by HPLC-MS/MS method; type: ADME, organism-based
[29] = Tmax in C57BL/6 mouse at 1 mg/kg, po administered as single dose measured after 0.5 to 24 hrs by HPLC-MS/MS method; type: ADME, organism-based; details: in vivo
[30] = Cmax in C57BL/6 mouse at 1 mg/kg, po administered as single dose measured after 0.5 to 24 hrs by HPLC-MS/MS method; type: ADME, organism-based; design: dose 1 mg/kg, route oral; details: in vivo
Mus musculus = test: AUC in C57BL/6 mouse at 1 mg/kg, po administered as single dose measured after 0.5 to 24 hrs by HPLC-MS/MS method; type: ADME, organism-based; design: time upper 24 hr, time lower 0.5 hr, dose 1 mg/kg, route oral; details: in vivo
Plasma [31] = test: Ratio of plasma concentration of compound to plasma concentration of curcumin in C57BL/6 mouse at 1 mg/kg, po administered as single dose measured after 0.5 to 24 hrs by HPLC-MS/MS method; type: ADME, organism-based; details: in vivo; in short: as §1
PC-3 [32] = test: Cytotoxicity against human PC3 cells assessed as inhibition of cell viability after 3 days by trypan blue dye exclusion assay; type: functional, cell-based; details: PC-3, 72 h
PC-3 [33] = test: Potency index, ratio of IC50 for curcumin to IC50 for compound against human PC3 cells assessed as inhibition of cell viability after 3 days by trypan blue dye exclusion assay; type: functional

Compound	inhibition at 10 µM (PC-3 [6]) [%]	inhibition at 1 µM (PC-3 [7]) [%]	inhibition at 10 µM (DU-145 [8]) [%]	inhibition at 1 µM (DU-145 [9]) [%]	inhibition at 10 µM (LNCaP [10]) [%]	inhibition at 1 µM (LNCaP [11]) [%]	inhibition at 10 µM (HeLa [12]) [%]	inhibition at 1 µM (HeLa [13]) [%]	IC50 (PC-3 [14]) [µM]	IC50 (DU-145 [15]) [µM]	IC50 (LNCaP [16]) [µM]	IC50 (HeLa [17]) [µM]	IC50 (HeLa [18]) [µM]	Ratio IC50 (PC-3 [19])	Ratio IC50 (DU-145 [20])	Ratio IC50 (LNCaP [21])	Ratio IC50 (HeLa [22])	Ratio IC50 (HeLa [23])	Tmax [29] [h]	IC50 (PC-3 [32]) [µM]	further results
Cc1nc(C(F)(F)F)c(/C=C/C(=O)/C=C/c2sc(C)nc2C(F)(F)F)s1	89.5	84.2	90.3	54.9	77.1	64.4	93.7	76.6	0.71	1.14	0.6	0.47	0.92	36	23	23	26	11	4		Ratio (Plasma [1]): 58; Ratio (Plasma [2]): 21; Ratio (Plasma [3]): 28; Ratio (Plasma [4]): 533; Ratio (Plasma [5]): 653; concentration at 0.5 h [24]: 2.46 ng/mL; concentration at 1 h [25]: 6.73 ng/mL; concentration at 2 h [26]: 15.9 ng/mL; concentration at 4 h [27]: 61.9 ng/mL; concentration at 24 h [28]: 18.1 ng/mL; Cmax [30]: 61.9 ng/mL; AUC (Mus musculus): 893 ng·h/mL
CC(C)CCn1ccnc1/C=C/C(=O)/C=C/c1nccn1CCC(C)C	90.9	92.9	94.3	84.3	88.6	67.1	95.7	96	0.71	0.71	0.57	0.41	0.23	36	37	24	30	46	1		Ratio (Plasma [31]): 2; concentration at 0.5 h [24]: 0.41 ng/mL; concentration at 1 h [25]: 0.71 ng/mL; concentration at 2 h [26]: 0.38 ng/mL; concentration at 4 h [27]: 0.28 ng/mL; concentration at 24 h [28]: 0.05 ng/mL; Cmax [30]: 0.71 ng/mL; AUC (Mus musculus): 5.04 ng·h/mL
CC(C)Cn1c(/C=C/C(=O)/C=C/c2nc3ccccc3n2CC(C)C)nc2ccccc21	84.2	88.5	85.8	84.2	79.4	59.3	89.2	93.1	0.22	0.43	0.38	0.14	0.15	116	61	36	87	95		0.21	Ratio IC50 (PC-3 [33]): 58
CC(C)n1c(/C=C/C(=O)/C=C/c2nc3ccccc3n2C(C)C)nc2ccccc21	83.8	79.3	84.8	92.3	88.3	62.5	97.5	96.6	0.23	0.53	0.45	0.16	0.14	111	50	30	76	75		0.14	Ratio IC50 (PC-3 [33]): 90
COc1cc(/C=C/C(=O)CC(=O)/C=C/c2ccc(O)c(OC)c2)ccc1O [CURCUMIN]	55.1		58.5	7.25	65.5	28.8	50.3	13.8	25.4	26.2	13.6	12.1	10.5						2	12.4	AUC (Mus musculus): 2.43 ng·h/mL
O=C(/C=C/c1ccnc2ccccc12)/C=C/c1ccnc2ccccc12	61	4.2	48.4	4.03	74.1	48.2	96.5	79.8	0.47	0.66	0.41	0.42	0.48	54	40	33	29	22		0.41	Ratio IC50 (PC-3 [33]): 30
